Test results taken from ChEMBL document CHEMBL1138476 (J Med Chem, 2009).

What was measured:
[1] = system: Canis familiaris; assay: Effect on respiratory function in spontaneously breathing mongrel dog assessed as change in minute volume at 5 mg/kg after intravenous infusion for 60 mins (RVb= -13.4+/-10.7 %); type: functional, Canis lupus familiaris
[2] = system: Canis familiaris; assay: Effect on respiratory function in spontaneously breathing mongrel dog assessed as change in airway resistance at 5 mg/kg after intravenous infusion for 30 mins (RVb= 20.2+/-12.3 %); type: functional, Canis lupus familiaris
[3] = Oral bioavailability in chimpanzee at 1 mg/kg; type: ADME, organism-based, Pan troglodytes; details: in vivo
Procedure, shortened: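 Two alert chimpanzees were given 1 mg/kg po as a 1 mg/mL suspension in 50:50 (v/v) 0.5% methylcellulose and Tang orange juice containing 1% Tween-80. EDTA blood was taken predose and at 2–96 h. Bioavailability was calculated against a 0.5 mg/kg iv dose given to one animal.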

[4] = Plasma concentration in rat at 30 mg/kg, po after 1 hr; type: ADME, organism-based; design: dose 30 mg/kg, route oral
Procedure, shortened: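 Rats (n = 9, renal function study) given 30 mg/kg po; plasma levels measured in a separate cohort dosed the same way, sampled at 1 and 5 h after dosing.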

[5] = target: T1, Corticotropin-releasing factor receptor 1 (Rattus norvegicus, UniProt P35353); assay: Displacement of [125I]Tyro-rat/human CRF from CRF1 receptor in rat cortical membrane by gamma counting; type: cell membranes
T1 sequence (P35353 whole entry): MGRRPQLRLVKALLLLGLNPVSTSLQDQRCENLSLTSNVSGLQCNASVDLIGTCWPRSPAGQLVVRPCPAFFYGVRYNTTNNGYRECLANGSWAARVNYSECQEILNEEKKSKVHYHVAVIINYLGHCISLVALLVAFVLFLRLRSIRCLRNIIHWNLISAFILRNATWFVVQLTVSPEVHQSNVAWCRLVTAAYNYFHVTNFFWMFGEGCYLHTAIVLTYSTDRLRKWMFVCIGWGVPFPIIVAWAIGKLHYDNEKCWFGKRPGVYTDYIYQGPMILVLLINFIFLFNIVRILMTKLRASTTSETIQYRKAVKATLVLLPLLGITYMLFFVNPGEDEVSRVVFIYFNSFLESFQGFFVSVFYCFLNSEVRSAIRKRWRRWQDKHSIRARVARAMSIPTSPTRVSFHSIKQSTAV
Procedure, shortened: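 Binding to CRF receptors in rat cortical homogenate.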

[6] = Cmax in chimpanzee at 1 mg/kg, po; type: ADME, organism-based, Pan troglodytes; design: dose 1 mg/kg, route oral; details: in vivo
Procedure, shortened: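 Chimpanzee PK. Oral: 1 mg/kg in two alert animals, given as a 1 mg/mL suspension in 50–50 (v/v) 0.5% methylcellulose/Tang orange juice with 1% Tween-80. IV: 0.5 mg/kg in one animal in 10% DMAC, 70% propylene glycol and deionized water, infused over 10 min (0.2 mL/kg). EDTA blood was taken predose and at 2–96 h; iv sampling added 6, 15 and 30 min.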

[7] = system: Canis familiaris; assay: Effect on respiratory function in spontaneously breathing mongrel dog assessed as change in peak expiratory flow at 5 mg/kg after intravenous infusion for 15 mins (RVb= -8.4+/-6.6 %); type: functional, Canis lupus familiaris
[8] = Plasma concentration in dog at 0.3 mg/kg after intravenous infusion for 30 mins; type: ADME, organism-based, Canis lupus familiaris; design: dose 0.3 mg/kg, route intravenous
[9] = system: Canis familiaris; assay: Effect on respiratory function in spontaneously breathing mongrel dog assessed as change in pulmonary compliance at 5 mg/kg after intravenous infusion for 60 mins (RVb= -4.8+/-[…]); type: functional, Canis lupus familiaris
[10] = system: Rattus norvegicus; assay: Anxiolytic activity in rat assessed as decrease in latency to exit dark chamber at 3 mg/kg, po by defensive withdrawal test relative to untreated control; type: functional; design: scale not given: the % may be the effect or the level left
Procedure, shortened: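 Rat defensive withdrawal: latency to leave the dark chamber and explore the open field, maximum 900 s. Dosed orally in 0.25% Methocel 60 min before testing; n = 8 per dose, mean ± SEM. Analysed by Kruskal–Wallis followed by Mann–Whitney U against vehicle.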

bioavailability [3]: 49%
concentration at 1 h [4]: 3990 nM
IC50 [5]: 6.1 nM
Cmax [6]: 840 nM
concentration at 0.5 h [8]: 150 nM
Structure (SMILES): CC[C@@H](C)Nc1nc(C)nc2c(-c3ccc(OC)nc3C)c(C)nn12 [PEXACERFONT]
Activity [1]: -6%
Activity [2]: -57.5%
Activity [7]: -0.1%
Activity [9]: 33.8%
Activity [10]: 44%
